# An excerpt weighted towards active compounds, which were near 1.7% of everything screened.
# ARNT-TACC3 inh – disruptors of ARNT/TACC3 protein interaction, primary screen, biochemical, AlphaScreen, single concentration. AID 623870, 2012. inhibition, % at 9.99 µM. Transforming acidic coiled-coil-containing protein 3 (Homo sapiens), Q9Y6A5. AlphaScreen His-ARNT PAS-B/GST-TACC3 binding, luminescence; TACC3 fragment carries E629A point mutation. hit rate 0.66% among 390,000;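 active = mean inhibition of replicates at least 50% and at least half of replicates each reaching 50%; inconclusive = half or more replicates reach 50% but mean below 50%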;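 note: 0% = complete ARNT plus TACC3 wells and 100% = ARNT alone without TACC3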
# CAL PDZ FP-1 – untagged CAL PDZ binding inhibitors, primary screen, biochemical, fluorescence polarization, HTS; Golgi-associated PDZ and coiled-coil motif-containing protein (Homo sapiens), Q9HD26; purified CAL PDZ, TMR-peptide fluorescence polarization, 1 h; inhibition, % at 24.9 µM; hit rate 0.92% among 300,000;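 active = mean inhibition of at least 30% with at least half of replicates also reaching 30%; inconclusive = no clear call, values can overlap the other calls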;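 note: 0% = DMSO neutral control and 100% = excess unlabeled competitor peptide PRC23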
# AI-2 QS mod – Vibrio harveyi AI-2 quorum sensing modulators, primary screen, JMH597 strain, luminescence/OD600 ratio; activity change, % at 7.5 µM; Vibrio harveyi JMH597 AI-2 luminescence/OD600 ratio, 9 h; hits give low values; strain lacks LuxN and CqsS sensors; 0 = neutral-control median; hit rate 0.4% among 300,000; in the data active = activity change below about -75%, passing the limit was not always enough; inconclusive = no clear call, values can overlap the other calls;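 note: luminescence divided by OD600 gain over 9 h not by final OD600 alone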
# Rce1 inh – yeast Rce1p protease inhibitors, primary screen, biochemical, fluorescence, cell-free homogeneous; CAAX prenyl protease 2 (Saccharomyces cerevisiae (strain ATCC 204508 / S288c)), Q03530; yeast membranes, quenched prenylated peptide cleavage fluorescence; calls only; hit rate 0.27% among 290,000; AID 2563, 2010;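 active = fall in fluorescence gain of 50% or more versus controls, with final raw signal at or below 3038400; inconclusive = same 50% fall but final raw signal above 3038400; inactive = fall in fluorescence gain under 50%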;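 note: plate controls were neutral control wells for no effect and wells lacking membranes for full effect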
# Target sequence (Q03530 whole entry, looked up): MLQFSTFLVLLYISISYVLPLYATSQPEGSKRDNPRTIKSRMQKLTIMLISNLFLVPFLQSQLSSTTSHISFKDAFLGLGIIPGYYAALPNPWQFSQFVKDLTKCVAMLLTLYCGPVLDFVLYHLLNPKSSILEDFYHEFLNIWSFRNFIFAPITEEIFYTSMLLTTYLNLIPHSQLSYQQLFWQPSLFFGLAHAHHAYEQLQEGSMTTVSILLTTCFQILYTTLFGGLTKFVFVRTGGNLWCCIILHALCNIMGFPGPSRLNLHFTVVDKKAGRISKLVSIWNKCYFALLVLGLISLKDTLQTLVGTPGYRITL
# CAL PDZ FP-2 – CAL PDZ peptide-binding inhibitors, primary screen, biochemical, fluorescence polarization, Cer-tagged CAL PDZ, HTS | Golgi-associated PDZ and coiled-coil motif-containing protein (Homo sapiens), Q9HD26 | purified CAL PDZ, TMR-peptide fluorescence polarization, 1 h | inhibition, % at 20 µM | hit rate 0.02% among 330,000 | AID 504414, 2011;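 active = highest replicate inhibition of at least 40%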;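 note: plate controls were DMSO neutral control wells for no effect and unlabeled competitor peptide control wells for full effect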
#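 Assay system – tagged CAL PDZ protein CerCALP, purified · Timing – 1 h at RT · Compound – single point, 20 µM · Measured by – fluorescence polarization from S- and P-plane intensities, G-factor corrected · Evaluation – inhibition from polarization loss · Probe or stimulus – TMR reporter peptide T*-PRC34 · Buffer or medium – pH 7.4 phosphate-saline buffer, reducing agent, detergent, IgG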
# JMH597 growth – Vibrio harveyi growth inhibition, confirmation, counter-screen for AI-2 quorum sensing project, JMH597 strain, OD600 absorbance. shares compounds with AI-2 QS mod. 9 h; lacks LuxN and CqsS sensors. growth inhibition, % at 7.5 µM. hit rate 1% among 750. AID 2726, 2010;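 active = every replicate shows growth inhibition above 50%; inconclusive = at least half, but not all, replicates pass that cutoff; inactive = fewer than half of replicates pass it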
# BB721 const-QS lum – luminescence inhibition in constitutive-on V. harveyi, confirmation, counter-screen for LuxS inhibitor project, strain BB721, luminescence readout | Vibrio harveyi BB721 luminescence, 9 h | hit rate 95% among 750 | shares compounds with AI-2 QS mod | inhibition, % at 7.5 µM;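 active = inhibition above about 80% in every replicate, not just on average, limit read from the data; inconclusive = at least half of replicates past the limit, but not all; inactive = fewer than half of replicates past the limit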
# BB721 growth – growth inhibition of V. harveyi BB721, confirmation, cytotoxicity control for AI-2 quorum sensing inhibitors, strain BB721, absorbance OD600. shares compounds with AI-2 QS mod. hit rate 3% among 750. growth inhibition, % at 7.5 µM. Vibrio harveyi BB721 growth, 9 h;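 active = every replicate shows growth inhibition above 50%; inconclusive = at least half but not all replicates above 50% inhibition; inactive = under half of replicates above 50% inhibition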
# JMH597 AI-2 mod – Vibrio harveyi AI-2 signaling luminescence modulation – JMH597 strain, confirmation; Vibrio harveyi JMH597 AI-2 quorum sensing luminescence, 9 h; luxN and CqsS knockout, AI-2 only; inhibition, % at 7.5 µM; shares compounds with AI-2 QS mod; hit rate 97% among 750; AID 2736, 2010;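 active = every replicate shows more than 75% inhibition of signal versus neutral control wells; inconclusive = half to three quarters of replicates exceed 75% inhibition; inactive = fewer than half of replicates exceed 75% inhibition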
# * = called active by the depositor; i = inactive; u = inconclusive; x = no result shown; + = active, no number.
SMILES,ARNT-TACC3 inh,CAL PDZ FP-1,AI-2 QS mod,Rce1 inh,CAL PDZ FP-2,JMH597 growth,BB721 const-QS lum,BB721 growth,JMH597 AI-2 mod
O=C1COc2ccc(C(=O)COC(=O)Cc3ccsc3)cc2N1,x,-4,-85*,i,-1,27,95*,11,97*
CCC(=O)N1CCc2cc(S(=O)(=O)CCC(=O)NCc3ccco3)ccc21,-5,1,3,i,-2,x,x,x,x
O=C(NCc1ccc(Cl)cc1)Nc1ccc(F)cc1,-5,-5,u,i,-3,-19,96*,-8,96*
O=C(Nc1cccc(C(=O)NC2CCCCC2)c1)c1ccccc1,x,-2,20,i,-1,x,x,x,x
COC(=O)c1cccc(C(=O)Oc2cccc(Br)c2)n1,-1,1,1,i,-2,x,x,x,x
O=C(COC(=O)c1ccc(Br)o1)Nc1ccc(S(=O)(=O)N2CCCC2)cc1,14,-3,-94*,i,-2,0,99*,-4,100*
S=C1c2ccccc2CN1c1ccccc1,-3,-1,-5,i,-1,x,x,x,x
COc1cc(NC(=O)Cn2ncc(Cl)c(Cl)c2=O)c(C)cc1[N+](=O)[O-],-2,-4,-80*,i,-2,4,93*,3,94*
COc1ccc(S(=O)(=O)N2CCCCC2)cc1NC(=O)Cn1c(=O)cnc2ccccc21,-3,0,26,i,-2,x,x,x,x
CCCC1(c2ccccc2)NC(=O)N(CC(=O)Nc2cc(OC)cc(OC)c2)C1=O (centres undefined),x,x,-81*,i,-1,7,u,-5,85*
COc1ccc(C2c3c(nc[nH]c3=O)Oc3nc[nH]c(=O)c32)cc1,4,-6,19,i,-1,x,x,x,x
COc1ccc(-c2noc(CCc3ccccc3)n2)cc1,-11,-6,u,i,-1,26,94*,-27,97*
Cc1ccc(NC(=O)Cn2nnc3ccccc3c2=O)cc1,-6,-2,-84*,i,-1,-7,97*,-3,98*
O=C(NN1C(=O)/C(=C/c2cccc(O)c2)SC1=S)c1ccccc1O,25,6,24,i,-2,x,x,x,x
O=C(COC(=O)c1ccc(Br)o1)Nc1cccc(S(=O)(=O)N2CCOCC2)c1,1,-44,x,x,0,x,x,x,x
CCc1ccccc1Nc1nc2ccccc2n1C(C)C,-7,-1,7,i,-1,x,x,x,x
COc1ccc(C(=O)Cn2nnc(-c3cccs3)n2)cc1,0,0,-81*,i,-1,24,93*,-11,96*
CCCc1nnc(NC(=O)CCN2C(=O)c3ccccc3C2=O)s1,1,-5,-87*,i,-2,13,94*,34,96*
O=C(CCS(=O)(=O)c1ccccc1Cl)NCc1ccc(F)cc1,5,-1,2,x,-2,x,x,x,x
O=C(/C=C/c1ccc(F)cc1)NCc1cccs1,-10,-3,-90*,i,-3,4,95*,12,96*
Cc1ccc(S(=O)(=O)/C=C/c2ccccc2)cc1,-2,-2,-85*,i,0,19,93*,-37,100*
O=C(c1cc2nc(-c3ccc(F)cc3)cc(C(F)(F)F)n2n1)N1CCCCC1c1cccnc1 (centres undefined),7,-5,10,i,-5,x,x,x,x
CCC(=O)N[C@@H]1CC[C@H](CC(=O)OC)O[C@H]1CO,-9,x,x,x,x,x,x,x,x
c1ccc(-c2ccccn2)nc1,-3,-2,12,i,0,x,x,x,x
O=C(/C=C/c1ccccc1Cl)NCc1cccs1,-3,-5,-93*,i,-1,14,97*,1,98*
SMILES,ARNT-TACC3 inh,CAL PDZ FP-1,AI-2 QS mod,Rce1 inh,CAL PDZ FP-2,JMH597 growth,BB721 const-QS lum,BB721 growth,JMH597 AI-2 mod
c1ccc(CSc2nnc(-c3ccncc3)o2)cc1,23,x,-88*,x,-1,-16,95*,-26,96*
Cc1nc(-c2cccnc2)sc1C(=O)Nc1cccc(C(F)(F)F)c1,4,-3,-86*,i,-1,-15,85*,10,89*
CCCc1ccc(Oc2c(-c3ccc(O)c(C)c3O)n[nH]c2C)cc1,3,-4,34,i,-2,x,x,x,x
CN(C)S(=O)(=O)c1ccc(NC(=O)COc2ncnc3sccc23)cc1,-2,-13,-97*,i,-2,-2,100*,5,100*
CCC1(c2ccccc2)NC(=O)N(CC(=O)NCc2ccncc2)C1=O (centres undefined),-5,-3,27,i,-1,x,x,x,x
CN(C)S(=O)(=O)c1ccc(NC(=O)CSc2ncnc3ccccc23)cc1,x,-2,-86*,i,-3,4,92*,6,94*
COC(=O)c1cccc(NC(=O)CN2C(=O)c3ccccc3C2=O)c1,13,-3,-97*,i,1,0,100*,-5,100*
Cc1cccc(NC(=O)CN2C(=O)NC(Cc3ccccc3)C2=O)c1 (centres undefined),-1,x,u,i,-1,-15,85*,-22,89*
COC(=O)[C@]1(CC(C)C)N[C@H](c2ccc(-c3ccc4c(c3)OCO4)cc2)[C@@H]2C(=O)N(C)C(=O)[C@@H]21,-5,-6,22,i,0,x,x,x,x
Cc1ccccc1-c1nnc(SCc2ccccc2F)o1,-2,1,-81*,i,-1,36,95*,17,96*
Cc1occc1C(=O)NNC(=O)Nc1ccc(Cl)c(Cl)c1,-1,-1,-86*,i,-1,16,93*,5,94*
CN(C)S(=O)(=O)c1ccc(C(=O)OCC(=O)c2ccc3c(c2)NC(=O)CO3)cc1,12,-2,-95*,i,-2,-10,u,-8,85*

# Screening results as filed in PubChem.
